{"source": "ChEMBL document CHEMBL1144418", "about": "“Structure-activity relationships of fluorinated lysophosphatidic acid analogues” (J Med Chem, 2005)"}
{"target": "T1, Lysophosphatidic acid receptor 3 (Homo sapiens, UniProt Q9UBY5)", "T1 sequence (Q9UBY5 whole entry)": "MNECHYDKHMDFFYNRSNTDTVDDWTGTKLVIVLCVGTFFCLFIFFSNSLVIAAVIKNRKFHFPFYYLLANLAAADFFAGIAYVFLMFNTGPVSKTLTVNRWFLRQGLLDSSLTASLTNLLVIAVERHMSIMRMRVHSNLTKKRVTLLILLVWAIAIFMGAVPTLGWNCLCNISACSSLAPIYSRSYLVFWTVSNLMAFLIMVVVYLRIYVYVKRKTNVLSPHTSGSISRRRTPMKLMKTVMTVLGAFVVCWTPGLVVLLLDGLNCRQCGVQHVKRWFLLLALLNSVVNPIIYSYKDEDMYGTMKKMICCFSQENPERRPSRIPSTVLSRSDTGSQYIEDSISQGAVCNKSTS", "test": "Agonistic activity as increased intracellular calcium level by human LPA3 receptor expressed in Sf9 cells", "format": "functional", "how_it_was_run": "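Sf9 insect cells infected with baculovirus encoding human LPA3, harvested 48 h post-infection, washed in MES-buffered saline (pH 6.2, 0.1% fatty acid-free BSA, 10 mM CaCl2), loaded with Fura-2 AM 45 min, resuspended at 10^6 cells/mL; ligand-evoked fluorescence at 27 °C in quartz cuvettes, excitation 340/380 nm, emission 500 nm, recorded before and after ligand addition; EC50 from concentration-response.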", "units": {"EC50": "nM"}}
{"smiles": "CCCCCCCC/C=C/CCCCCCCC(=O)O[C@H](COP(=O)(O)O)CC(F)F", "EC50": "> 10000"}
{"smiles": "CCCCCCCC/C=C/CCCCCCCC(=O)OC[C@@H](O)CC(F)P(=O)(O)O", "note": "(stereo partly drawn)", "EC50": 0.5}
{"smiles": "CCCCCCCCCCCCCCCC(=O)OC(CF)COP(=O)(O)O", "note": "(single isomer, unassigned)", "EC50": "~3000"}
{"smiles": "CCCCCCCC/C=C/CCCCCCCC(=O)OC[C@H](O)CC(F)P(=O)(O)O", "note": "(stereo partly drawn)", "EC50": 500}
{"smiles": "CCCCCCCCCCCCCCCC(=O)O[C@H](COP(=O)(O)O)C(F)F", "EC50": "> 10000"}
{"smiles": "CCCCCCCC/C=C/CCCCCCCC(=O)OC[C@H](F)COP(=O)(O)O", "EC50": "~1000"}
{"smiles": "CCCCCCCCCCCCCCCC(=O)OC[C@H](O)CC(F)P(=O)(O)O", "note": "(stereo partly drawn)", "EC50": "> 10000"}
{"smiles": "CCCCCCCCCCCCCCCC(=O)O[C@H](COP(=O)(O)O)CC(F)F", "EC50": "> 10000"}
{"smiles": "CCCCCCCC/C=C/CCCCCCCC(=O)OC[C@H](CC(F)P(=O)(O)O)OC", "note": "(stereo partly drawn)", "EC50": 20}
{"smiles": "CCCCCCCCCCCCCCCC(=O)OC[C@@H](O)CC(F)P(=O)(O)O", "note": "(stereo partly drawn)", "EC50": 20}
{"smiles": "CCCCCCCCCCCCCCCC(=O)O[C@H](COC)CC(F)P(=O)(O)O", "note": "(stereo partly drawn)", "EC50": "~10000"}
{"smiles": "CCCCCCCCCCCCCCCC(=O)OC[C@H](F)COP(=O)(O)O", "EC50": "> 10000"}
{"smiles": "CCCCCCCCCCCCCCCC(=O)OC[C@@H](F)COP(=O)(O)O", "EC50": "> 10000"}
{"smiles": "CCCCCCCC/C=C/CCCCCCCC(=O)OC[C@@H](O)CC(F)(F)P(=O)(O)O", "EC50": 500}
{"smiles": "CCCCCCCC/C=C/CCCCCCCC(=O)OC[C@H](O)CC(F)(F)P(=O)(O)O", "EC50": "~1000"}
{"smiles": "CCCCCCCCCCCCCCCC(=O)OCC(O)COP(=O)(O)O", "note": "(stereo not drawn) [PALMITOYL]", "EC50": "> 10000"}
{"smiles": "CCCCCCCC/C=C/CCCCCCCC(=O)O[C@H](COP(=O)(O)O)C(F)F", "EC50": "> 10000"}
{"smiles": "CCCCCCCC/C=C/CCCCCCCC(=O)O[C@H](COC)COP(O)(O)=S", "EC50": "~5000"}
{"smiles": "CCCCCCCC/C=C/CCCCCCCC(=O)O[C@H](COC)CC(F)P(=O)(O)O", "note": "(stereo partly drawn)", "EC50": 5}
{"smiles": "CCCCCCCC/C=C/CCCCCCCC(=O)OC(CF)COP(=O)(O)O", "note": "(single isomer, unassigned; form 1)", "EC50": "~10"}
{"smiles": "CCCCCCCC/C=C/CCCCCCCC(=O)OC[C@@H](F)COP(=O)(O)O", "EC50": "> 10000"}
{"smiles": "CCCCCCCCCCCCCCCC(=O)OC[C@H](CC(F)P(=O)(O)O)OC", "note": "(stereo partly drawn)", "EC50": "> 10000"}
{"smiles": "CCCCCCCC/C=C/CCCCCCCC(=O)OC(CF)COP(=O)(O)O", "note": "(single isomer, unassigned; form 2)", "EC50": "~200"}
